Assay [1] has as its system MOLT-4. In words: Cytotoxicity against human MOLT4 cells assessed as growth at 10 uM after 48 hrs by sulforhodamine B assay. Format: functional. The following applies: MOLT-4, 48 h, read-out: Activity. Summed up: (§1)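 NCI-60 one-dose screen at 10 µM. Cells in RPMI 1640 with 5% FBS and 2 mM L-glutamine were plated at 5000–40,000/well and preincubated 24 h. Drug was then applied for 48 h at 37 °C, 5% CO₂. Adherent cells were fixed with cold TCA (10% final) and stained with SRB. Growth % is relative to the no-drug control and the time-zero cell number; negative values indicate lethality.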
(In general: The SRB assay estimates cell density from bound dye.)

For assay [2], the system named is HOP-92. Description: Cytotoxicity against human HOP92 cells assessed as growth at 10 uM after 48 hrs by sulforhodamine B assay. The format is functional. To be noted: HOP-92, 48 h, read-out: Activity. Summed up:
as §1

Assay [3] in a line: Cytotoxicity against human 16HBE cells after overnight incubation by MTT assay. The following applies: 16HBE14o-. Format: functional, cell-based. Summed up:
(§2)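 MTT (5 mg/ml) was added for 3 h at 37 °C, formazan dissolved in DMSO, and absorbance read at 540 nm. Viability is relative to untreated cells (100%), fitted to a four-parameter Hill equation. IC50 is 50% formazan formation versus drug-free control. Triplicates, at least three independent experiments.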
For orientation: Tetrazolium assays rely on reduction of a dye to a coloured formazan, in cell work by metabolically active cells.

The test system of assay [4] is Caco-2. In words: Cytotoxicity against human Caco2 cells after overnight incubation by MTT assay. The format is functional, cell-based. Summed up: as §2
A short description of assay [5]: Cytotoxicity against human LAN5 cells after overnight incubation by MTT assay. Format: functional, cell-based. To be noted: LA-N-5. An outline of the steps:
as §2

The test system of assay [6] is UO-31. In words: Cytotoxicity against human UO31 cells assessed as growth at 10 uM after 48 hrs by sulforhodamine B assay. The format is functional. To be noted: UO-31, 48 h, read-out: Activity. Summed up: as §1
Assay [7] relates to HeLa. In words: Cell cycle arrest in human HeLa cells assessed as accumulation at G1 phase at 5 to 50 uM after 72 hrs by propidium iodide staining-based FACS analysis. The format is functional. An outline of the steps: (§3)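 HeLa cells (1 × 10⁶) exposed 72 h to 5, 10, 25 or 50 µM of each compound. Cells were washed, trypsinized, fixed in chilled 70% ethanol on ice for more than 2 h, and stained with propidium iodide for 15 min at 37 °C in the dark. Cell-cycle phase distribution was read by flow cytometry against untreated control cells.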
(In general: In flow cytometry, cells or beads pass a laser one at a time.)

Assay [8] concerns NCI-H292. In words: Cytotoxicity against human NCI-H292 cells after overnight incubation by MTT assay. Format: functional, cell-based. An outline of the steps: as §2
For assay [9], the system named is HeLa. In words: Induction of mitochondrial membrane depolarization in human HeLa cells at 1 uM after overnight incubation by FACS analysis. The format is functional, cell-based. An outline of the steps: (§4)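 HeLa cells (175,000/well) were incubated overnight with serial drug concentrations. They were washed with PBS, incubated 30 min at 37 °C in Krebs Ringer buffered saline, detached, and collected in buffer with 1% FCS. At least 2 × 10⁴ cells were analysed by flow cytometry, with the TMRM signal read on FL2. Depolarization was gated on cells treated overnight with staurosporine as positive control, and the untreated-cell signal was subtracted. Triplicates, replicated twice.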

For assay [10], the system named is PC-3. Description: Cytotoxicity against human PC3 cells assessed as growth at 10 uM after 48 hrs by sulforhodamine B assay. The format is functional. The following applies: PC-3, 48 h, read-out: Activity. An outline of the steps:
as §1

Assay [11] deals with CCRF-CEM. Description: Cytotoxicity against human CCRF-CEM cells assessed as growth at 10 uM after 48 hrs by sulforhodamine B assay. The format is functional. To be noted: read-out: Activity. An outline of the steps:
as §1

Assay [12] relates to HeLa. Description: Cell cycle arrest in human HeLa cells assessed as accumulation at sub-G0/G1 phase at 5 to 50 uM after 72 hrs by propidium iodide staining-based FACS analysis. The format is functional. Summed up: as §3
Assay [13] deals with SK-MEL-2. Description: Cytotoxicity against human SK-MEL-2 cells assessed as growth at 10 uM after 48 hrs by sulforhodamine B assay. The format is functional. To be noted: SK-MEL-2, 48 h, read-out: Activity. Summed up:
as §1

In assay [14] the test system is HeLa. In words: Cytotoxicity against human HeLa cells after overnight incubation by MTT assay. The format is functional, cell-based. Summed up: as §2
Assay [15] deals with SW-620. Description: Cytotoxicity against human SW620 cells assessed as growth at 10 uM after 48 hrs by sulforhodamine B assay. The format is functional. To be noted: SW-620, 48 h, read-out: Activity. Summed up:
as §1

The subject of assay [16] is COLO 205. In words: Cytotoxicity against human COLO205 cells assessed as growth at 10 uM after 48 hrs by sulforhodamine B assay. Format: functional. The following applies: COLO 205, 48 h, read-out: Activity. Summed up: as §1
In assay [17] the test system is MCF7. Description: Cytotoxicity against human MCF7 cells after overnight incubation by MTT assay. The format is functional, cell-based. An outline of the steps: as §2
Assay [18] concerns NCI-H522. Description: Cytotoxicity against human NCI-H522 cells assessed as growth at 10 uM after 48 hrs by sulforhodamine B assay. Format: functional. The following applies: NCI-H522, 48 h, read-out: Activity. Summed up: as §1
The subject of assay [19] is T47D. In words: Cytotoxicity against human T47D cells assessed as growth at 10 uM after 48 hrs by sulforhodamine B assay. The format is functional. To be noted: read-out: Activity. An outline of the steps:
as §1

Assay [20] has as its system SNB-75. Description: Cytotoxicity against human SNB75 cells assessed as growth at 10 uM after 48 hrs by sulforhodamine B assay. The format is functional. The following applies: SNB-75, 48 h, read-out: Activity. Summed up: as §1
Assay [21] has as its system IGROV-1. In words: Cytotoxicity against human IGROV1 cells assessed as growth at 10 uM after 48 hrs by sulforhodamine B assay. The following applies: IGROV-1, 48 h, read-out: Activity. Format: functional. Summed up:
as §1

In assay [22] the test system is HeLa. In words: Induction of mitochondrial membrane depolarization in human HeLa cells at 3 to 4 uM after overnight incubation by FACS analysis. Format: functional, cell-based. An outline of the steps: as §4
Assay [23] has as its system HeLa. In words: Cell cycle arrest in human HeLa cells assessed as accumulation at sub-G0/G1 phase at 50 uM after 72 hrs by propidium iodide staining-based FACS analysis. Format: functional. Summed up:
as §3

The subject of assay [24] is HeLa. In words: Cell cycle arrest in human HeLa cells assessed as accumulation at S phase at 50 uM after 72 hrs by propidium iodide staining-based FACS analysis. Format: functional. An outline of the steps:
as §3

The subject of assay [25] is HeLa. Description: Induction of mitochondrial membrane depolarization in human HeLa cells after overnight incubation by FACS analysis. The format is functional, cell-based. Summed up: as §4
The test system of assay [26] is HeLa. In words: Induction of mitochondrial membrane depolarization in human HeLa cells at < 10 uM after overnight incubation by FACS analysis. Format: functional, cell-based. Summed up:
as §4

The subject of assay [27] is HeLa. In words: Induction of mitochondrial membrane depolarization in human HeLa cells at 3 to 8 uM after overnight incubation by FACS analysis. Format: functional, cell-based. Summed up: as §4

Active and inactive are the calls of the source. The rule behind the calls is not given here.

Turning to `Cc1cc(=O)n2nnc3cc(C(F)(F)F)ccc3n12`, the growth at 10 µM in assay [1] turned out to be 91%; in [2], 94%; in [6], 84%; in [10], 101%; in assay [11] it was 103%; in assay [13], 99%. The growth at 10 µM in [15] amounted to 118%; in assay [16] it was 108%; in assay [18], 97%; in assay [19], 115%; in [20], 116%. The IC50 (commonly the point on the concentration scale where inhibition reaches its midpoint) in [3] was 30.9 µM; in assay [4], > 100 µM; in assay [5], 15.1 µM; in [8] it was > 100 µM; in [14] it was > 100 µM; in [17], > 100 µM. Also, the Activity was -12% in assay [7] and 7.2% in [12]. Moreover, the outcome in assay [9] was Active.
`Cc1cc2nnn3c(=O)cc(C)n3c2cc1C`: the growth at 10 µM in [21] was found to be 91%; in assay [1] it was 82%; in assay [2], 93%; in assay [6], 84%; in assay [10], 100%; in [11], 19%. For the same compound, the growth at 10 µM amounted to 96% in [13]; 94% in [15]; 66% in assay [16]; 97% in [18]; 97% in assay [19]; 89% in assay [20]. The IC50 in assay [3] worked out at 38.9 µM; in assay [4], 46.8 µM; in assay [5], 95.5 µM; in assay [8], 23.4 µM; in assay [14], 13.2 µM; in [17] it was 46.7 µM. In addition, the outcome in assay [22] was Active. The Activity in [23] came to 18%; in assay [24], 10%.
Regarding `Cc1cc(=O)n2nnc3cc(Cl)ccc3n12`, the EC50 – broadly, the midpoint of the concentration-response curve – in assay [25] came to 5 µM. Also, the half-inhibitory concentration (IC50) in assay [3] was 17.7 µM; in assay [4] it was 24 µM; in assay [5], 31.6 µM; in assay [8], 23.4 µM; in [14] it was 14.8 µM; in assay [17], 20.5 µM.
The compound `Cc1cc(=O)n2nnc3cc(Cl)c(Cl)cc3n12` yielded an EC50 in assay [25] of 3 µM. For the same compound, the growth at 10 µM was 59% in assay [1]; 101% in assay [2]; 81% in assay [6]; 94% in assay [10]; 23% in assay [11]; 102% in assay [13]. Moreover, the growth at 10 µM in [15] was 23%; in [16], -64%; in [18], 54%; in assay [19], 76%; in [20], 96%. For the same compound, the IC50 in assay [3] came to 13.5 µM; in [4], 25.7 µM; in [5], 25.7 µM; in assay [8], 28.2 µM; in assay [14] it was 14.8 µM; in assay [17], 13.9 µM. Besides, the Activity in assay [23] amounted to 25.4%; in [24], 19.4%.
Consider `Cc1cc(=O)n2nnc3ccc(Cl)cc3n12`, for which the IC50 in assay [3] came to 27.5 µM; in assay [4] it was 34.6 µM; in assay [5], 48.9 µM; in assay [8], 25.1 µM; in assay [14] it was 15.8 µM; in assay [17] it was 29.5 µM.
As for `Cc1cc(=O)n2nnc3cc(C#N)ccc3n12`, the growth at 10 µM worked out at 95% in [1]; 103% in assay [2]; 105% in assay [6]; 101% in assay [10]; 100% in assay [11]; 99% in [13]. Besides, the growth at 10 µM in [15] stood at 110%; in assay [16] it was 104%; in assay [18] it was 97%; in assay [19], 91%; in [20] it was 96%. Besides, the IC50 in [3] was determined as 46.7 µM; in [4], 37.1 µM; in assay [5], 28.2 µM; in assay [8], 43.6 µM; in [14], 27 µM; in assay [17], 35.9 µM. Further, the result in assay [26] was Active.
For the compound `Cc1ccc2c(c1)nnn1c(=O)cc(C)n21`, the outcome in [27] was Active. The IC50 in [3] came to 36.3 µM; in [4], 50.2 µM; in [5], 93.3 µM; in [8] it was 25.1 µM; in assay [14], 15.4 µM; in assay [17], 42.6 µM.

The values are drawn from ChEMBL document CHEMBL2390871, “Exploring the anticancer potential of pyrazolo[1,2-a]benzo[1,2,3,4]tetrazin-3-one derivatives: the effect on apoptosis induction, cell cycle and proliferation” (Eur J Med Chem, 2013).
